Test results: ChEMBL document CHEMBL1132112, “Novel modifications in the alkenyldiarylmethane (ADAM) series of non-nucleoside reverse transcriptase inhibitors” (J Med Chem, 1999); call rule not given here

Columns and labels:
[1] = tested on: CEM-SS; experiment: 50% inhibitory concentration for cytopathicity of HIV-1 RF in CEM-SS cells.; format: functional, cell-based; conditions: Homo sapiens
Method in brief: (§1)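 CEM-SS cells infected with HIV-1 RF; drug-induced protection from viral cytopathic effect read by XTT, as percent of uninfected drug-free control. EC50 is the concentration giving 50% protection. Triplicate wells on each plate, two sister plates; the plate EC50s (each a triplicate average) were averaged. XTT results were confirmed by supernatant RT and p24 levels. NA means no inhibition up to the concentration cytotoxic to uninfected cells.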

[2] = tested on: CCRF-CEM; experiment: Concentration inhibiting 50% of mock-infected CEM cells.; format: functional; conditions: Homo sapiens
Method in brief: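 Uninfected (mock-infected) CEM-SS cultures exposed to drug. Viability by XTT, expressed as percent of drug-free control. CC50 is the concentration causing 50% cell death. Triplicates on each plate, two sister plates averaged.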

[3] = target: T1, Human immunodeficiency virus type 1 reverse transcriptase (Human immunodeficiency virus 1, UniProt Q72547); experiment: Inhibition of HIV-1 Reverse transcriptase using poly-(ra)-oligo(dt) as the template primer; NI=No inhibition
Method in brief: (§2)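 Purified p66/51 HIV-1 reverse transcriptase. Inhibition read as incorporation of [32P]-TTP into poly(rA)·oligo(dT) or of [32P]GTP into poly(rC)·oligo(dG) homopolymer template-primer. IC50 taken as concentration giving 50% inhibition.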

[4] = tested on: CEM-SS; experiment: 50% inhibitory concentration for cytopathicity of HIV-1 RF in CEM-SS cells; NA=Not active; format: functional, cell-based, Homo sapiens; method in brief: as §1
[5] = tested on: CEM-SS; experiment: Inhibition of cytopathic effect of HIV-1 RT containing the specified mutation K103N in CEM-SS cells.; format: functional, cell-based, Homo sapiens
[6] = tested on: CEM-SS; experiment: Inhibition of cytopathic effect of HIV-1 RT containing the specified mutation L100I in CEM-SS cells.; format: functional, cell-based, Homo sapiens
[7] = tested on: CEM-SS; experiment: Inhibition of cytopathic effect of HIV-1 RT containing the specified mutation Y181C in CEM-SS cells.; format: functional, cell-based, Homo sapiens
[8] = tested on: CEM-SS; experiment: Inhibition of cytopathic effect of HIV-1 RT containing the specified mutation Y181C resistant to AZT in CEM-SS cells.; format: functional, cell-based, Homo sapiens
[9] = tested on: Human immunodeficiency virus 1; experiment: Inhibition of cytopathic effect of HIV-1 strain wild type enzyme NL4-3 in CEM-SS cells.; format: functional, organism-based; conditions: Human immunodeficiency virus 1, CEM-SS
[10] = tested on: CEM-SS; experiment: 50% inhibitory concentration for cytopathicity of HIV-1 RF in CEM-SS cells; NA=Not active (EC50 uM); format: functional, cell-based, Homo sapiens; method in brief: as §1
[11] = target: T1, Human immunodeficiency virus type 1 reverse transcriptase; experiment: Inhibition of HIV-1 Reverse transcriptase using poly-(rc)-oligo(dg) as the template primer; NI=No inhibition; method in brief: as §2
[12] = target: T1, Human immunodeficiency virus type 1 reverse transcriptase; experiment: Inhibition of HIV-1 Reverse transcriptase using poly-(ra)-oligo(dt) as the template primer; no inhibition; method in brief: as §2
[13] = target: T1, Human immunodeficiency virus type 1 reverse transcriptase; experiment: Inhibition of HIV-1 Reverse transcriptase using poly-(rc)-oligo(dg) as the template primer.
Method in brief: (§3)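 Purified p66/51 HIV-1 reverse transcriptase. Inhibition read as incorporation of [32P]-TTP into poly(rA)·oligo(dT) or of [32P]GTP into poly(rC)·oligo(dG) homopolymer template-primer.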

[14] = target: T1, Human immunodeficiency virus type 1 reverse transcriptase; experiment: Inhibition of HIV-1 Reverse transcriptase using poly-(ra)-oligo(dt) as the template primer.; method in brief: as §3
[15] = tested on: CEM-SS; experiment: Inhibition of cytopathic effect of HIV-1 RT containing the specified mutation 4X resistant to AZT in CEM-SS cells.; format: functional, cell-based; conditions: Homo sapiens
[16] = tested on: CEM-SS; experiment: Fold resistance of HIV-1 RT containing the specified mutation V106A in CEM-SS cells; format: functional, Homo sapiens
Method in brief: (§4)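 Fold resistance of mutant HIV-1 viruses whose RT carries the listed mutation(s), measured against a virus containing wild-type NL4-3 RT. Anti-HIV readout by CEM-SS cytopathic-effect protection.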

[17] = tested on: CEM-SS; experiment: Fold resistance of HIV-1 RT containing the specified mutation V108I in CEM-SS cells; format: functional, Homo sapiens; method in brief: as §4
[18] = tested on: CEM-SS; experiment: Fold resistance of HIV-1 RT containing the specified mutation 4X resistant to AZT in CEM-SS cells; NC=No significant change in sensitivity; format: functional, cell-based; conditions: Homo sapiens; method in brief: as §4
[19] = tested on: CEM-SS; experiment: Fold resistance of HIV-1 RT containing the specified mutation K101E in CEM-SS cells; NC=No significant change in sensitivity; format: functional, cell-based; conditions: Homo sapiens; method in brief: as §4
[20] = tested on: CEM-SS; experiment: Fold resistance of HIV-1 RT containing the specified mutation K103N in CEM-SS cells; format: functional, Homo sapiens; method in brief: as §4
[21] = tested on: CEM-SS; experiment: Fold resistance of HIV-1 RT containing the specified mutation L100I in CEM-SS cells; format: functional, Homo sapiens; method in brief: as §4
[22] = tested on: CEM-SS; experiment: Fold resistance of HIV-1 RT containing the specified mutation L100I resistant to AZT in CEM-SS cells; format: functional, Homo sapiens; method in brief: as §4
[23] = tested on: CEM-SS; experiment: Inhibition of cytopathic effect of HIV-1 RT containing the specified mutation A98G in CEM-SS cells.; format: functional, cell-based, Homo sapiens
[24] = tested on: CEM-SS; experiment: Inhibition of cytopathic effect of HIV-1 RT containing the specified mutation K101E in CEM-SS cells.; format: functional, cell-based, Homo sapiens
[25] = tested on: CEM-SS; experiment: Inhibition of cytopathic effect of HIV-1 RT containing the specified mutation L100I resistant to AZT in CEM-SS cells.; format: functional, cell-based, Homo sapiens
[26] = tested on: CEM-SS; experiment: Inhibition of cytopathic effect of HIV-1 RT containing the specified mutation L74V in CEM-SS cells.; format: functional, cell-based, Homo sapiens
[27] = tested on: CEM-SS; experiment: Inhibition of cytopathic effect of HIV-1 RT containing the specified mutation V106A in CEM-SS cells.; format: functional, cell-based, Homo sapiens
[28] = tested on: CEM-SS; experiment: Inhibition of cytopathic effect of HIV-1 RT containing the specified mutation V108I in CEM-SS cells.; format: functional, cell-based, Homo sapiens
[29] = tested on: CEM-SS; experiment: Inhibition of cytopathic effect of HIV-1 RT containing the specified mutation V179D in CEM-SS cells.; format: functional, cell-based, Homo sapiens
[30] = tested on: CEM-SS; experiment: Inhibition of cytopathic effect of HIV-1 RT containing the specified mutation Y188C in CEM-SS cells.; format: functional, cell-based, Homo sapiens
[31] = tested on: CEM-SS; experiment: Fold resistance of HIV-1 RT containing the specified mutation V179D in CEM-SS cells; format: functional, Homo sapiens; method in brief: as §4
[32] = tested on: CEM-SS; experiment: Fold resistance of HIV-1 RT containing the specified mutation Y181C in CEM-SS cells; format: functional, Homo sapiens; method in brief: as §4
[33] = tested on: CEM-SS; experiment: Fold resistance of HIV-1 RT containing the specified mutation Y181C resistant to AZT in CEM-SS cells; format: functional, Homo sapiens; method in brief: as §4
[34] = tested on: CEM-SS; experiment: Fold resistance of HIV-1 RT containing the specified mutation Y188C in CEM-SS cells; format: functional, Homo sapiens; method in brief: as §4
[35] = Therapeutic index was determined for the compound as CC50/EC50; conditions: read-out: TI
Method in brief: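 Ratio of CC50 (XTT viability, uninfected CEM-SS) to EC50 (XTT protection from HIV-1 RF cytopathicity in CEM-SS). Both values come from triplicates on each plate, two sister plates averaged. NA means no antiviral inhibition up to the cytotoxic concentration.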

[36] = tested on: CEM-SS; experiment: Fold resistance of HIV-1 RT containing the specified mutation L74V in CEM-SS cells; S=Enhanced sensitivity; format: functional, cell-based; conditions: Homo sapiens; method in brief: as §4
[37] = tested on: CEM-SS; experiment: Fold resistance of HIV-1 RT containing the specified mutation A98G in CEM-SS cells; format: functional, Homo sapiens; method in brief: as §4
[38] = tested on: CEM-SS; experiment: Fold resistance of HIV-1 RT containing the specified mutation V106A in CEM-SS cells.; format: functional, Homo sapiens
[39] = tested on: CEM-SS; experiment: Fold resistance of HIV-1 RT containing the specified mutation 4X AZT in CEM-SS cells; S=Enhanced sensitivity; format: functional, cell-based; conditions: Homo sapiens
[40] = tested on: CEM-SS; experiment: Fold resistance of HIV-1 RT containing the specified mutation A98G in CEM-SS cells.; format: functional, Homo sapiens
[41] = tested on: CEM-SS; experiment: Fold resistance of HIV-1 RT containing the specified mutation K101E in CEM-SS cells.; format: functional, Homo sapiens
[42] = tested on: CEM-SS; experiment: Fold resistance of HIV-1 RT containing the specified mutation K103N in CEM-SS cells; NC=No significant change in sensitivity; format: functional, cell-based; conditions: Homo sapiens
[43] = tested on: CEM-SS; experiment: Fold resistance of HIV-1 RT containing the specified mutation V179D in CEM-SS cells.; format: functional, Homo sapiens
[44] = tested on: CEM-SS; experiment: Fold resistance of HIV-1 RT containing the specified mutation Y181C in CEM-SS cells.; format: functional, Homo sapiens
[45] = tested on: CEM-SS; experiment: Fold resistance of HIV-1 RT containing the specified mutation Y188C in CEM-SS cells.; format: functional, Homo sapiens
[46] = tested on: CEM-SS; experiment: Fold resistance of the specific mutation in RT to the compound; S=Enhanced sensitivity; format: functional, cell-based; conditions: Homo sapiens

COC(=O)c1cc(C(=CCCCCCl)c2cc(Cl)c(OC)c(C(=O)OC)c2)cc(Cl)c1OC
EC50 [1]: 50500 nM
CC50 [2]: > 316000 nM
IC50 [3]: Not Active

CCC(=O)CCCC=C(c1cc(Cl)c(OC)c(C=O)c1)c1cc(Cl)c(OC)c(C=O)c1
EC50 [4]: Not Active
CC50 [2]: 1130 nM

COC(=O)CCCC=C(c1cc(Cl)c(OC)c(C(=O)OC)c1)c1cc(Cl)c(OC)c(C(=O)OC)c1
EC50 [5]: > 50000 nM
EC50 [6]: > 160 nM
EC50 [7]: > 50000 nM
EC50 [8]: > 50000 nM
CC50 [2]: 31600 nM
EC50 [9]: 1780 nM

CCC1(CCCC=C(c2cc(Cl)c(OC)c(C(=O)OC)c2)c2cc(Cl)c(OC)c(C(=O)OC)c2)OCCO1
EC50 [10]: Not Active
CC50 [2]: 19900 nM
IC50 [11]: Not Active
IC50 [12]: Not Active

CCC1(CCC/C=C(\c2cc(Cl)c(OC)c(C=O)c2)c2cc(Cl)c(OC)c(CO)c2)OCCO1
EC50 [4]: Not Active
CC50 [2]: 5800 nM
IC50 [13]: 31600 nM
IC50 [14]: No inhibition

COC(=O)CCCC=C(c1cc(Br)c(OC)c(C(=O)OC)c1)c1cc(Br)c(OC)c(C(=O)OC)c1
EC50 [15]: 70 nM
Fold resistance [16]: 158.5
Fold resistance [17]: 10
EC50 [1]: 1.3 nM
Fold resistance [18]: No significant changed
Fold resistance [19]: No significant changed
Fold resistance [20]: 7
Fold resistance [21]: 4.3
Fold resistance [22]: 5.5
EC50 [23]: 220 nM
EC50 [24]: 70 nM
EC50 [5]: 420 nM
EC50 [6]: 260 nM
EC50 [25]: 330 nM
EC50 [26]: 19 nM
EC50 [27]: 9510 nM
EC50 [28]: 670 nM
EC50 [29]: 40200 nM
EC50 [7]: 6130 nM
EC50 [8]: 3500 nM
EC50 [30]: 1730 nM
Fold resistance [31]: 670
Fold resistance [32]: 102
Fold resistance [33]: 58.3
Fold resistance [34]: 28.8
CC50 [2]: 13000 nM
EC50 [9]: 60 nM
IC50 [13]: 300 nM
selectivity ratio [35]: 10000
IC50 ([14]; read-out: IC50): 1000 nM
Fold resistance [36]: Enhanced sensitivity
Fold resistance [37]: 3.7

CCCCCC=C(c1cc(Br)c(OC)c(C(=O)OC)c1)c1cc(Br)c(OC)c(C(=O)OC)c1
Fold resistance [38]: >8
Fold resistance [39]: Enhanced sensitivity
Fold resistance [40]: 2
Fold resistance [41]: >8
Fold resistance [42]: No significant changed
Fold resistance [43]: >8
Fold resistance [44]: >8
Fold resistance [45]: >8
Fold resistance [46]: Enhanced sensitivity
